According to ChEMBL document CHEMBL1629413, “Hirsutalins A-H, eunicellin-based diterpenoids from the soft coral Cladiella hirsuta” (J Nat Prod, 2010):

How the values were obtained:
[1] = Cytotoxicity against human Hep3B cells by MTT assay; assay type: functional, cell-based, Hep 3B2
Method in brief: (§1)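 Tumor cell lines from ATCC. Viability measured by MTT colorimetric method in duplicate, with doxorubicin as positive control. Read-out reported as IC50.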

A549 = assay: Cytotoxicity against human A549 cells by MTT assay; assay type: functional, cell-based; method in brief: as §1
Ca9-22 = assay: Cytotoxicity against human Ca9-22 cells by MTT assay; assay type: functional, cell-based; method in brief: as §1
RAW264.7 [2] = assay: Antiinflammatory activity in mouse RAW264.7 cells assessed as accumulation of LPS-induced iNOS at 10 uM by immunoblot analysis; assay type: functional
Method in brief: (§2)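 RAW264.7 macrophages (ATCC) stimulated with LPS, with test compound at 10 μM. iNOS and COX-2 protein levels measured by western blotting. Levels expressed as % of cells treated with LPS alone.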

RAW264.7 [3] = assay: Antiinflammatory activity in mouse RAW264.7 cells assessed as accumulation of LPS-induced COX-2 at 10 uM by immunoblot analysis; assay type: functional; method in brief: as §2
MDA-MB-231 = assay: Cytotoxicity against human MDA-MB-231 cells by MTT assay; assay type: functional, cell-based; method in brief: as §1
MCF7 = assay: Cytotoxicity against human MCF7 cells by MTT assay; assay type: functional, cell-based; method in brief: as §1
HepG2 = assay: Cytotoxicity against human HepG2 cells by MTT assay; assay type: functional, cell-based; method in brief: as §1

For `C=C1C[C@H]2O[C@H]([C@@H]3[C@@H]([C@@H](C)COC(=O)CCC)CC=C(C)[C@@H]32)[C@](C)(OC(=O)[C@H](O)CC)CC[C@@H]1O` [HIRSUTALIN A], the IC50 [1] was 29 µM, the IC50 (A549) was 28 µM and the IC50 (Ca9-22) was 35 µM.
Compound `C=C1CC[C@H]([C@@H](C)COC(C)=O)[C@@H]2[C@H]1[C@H]1CC(=C)[C@@H](O)CC(OC(=O)C(CC)OC(=O)CCC)[C@@](C)(O)[C@@H]2O1` (some centres not stated) [HIRSUTALIN B] has an Activity (RAW264.7 [2]) of 6.8% and an Activity (RAW264.7 [3]) of 49%.
Compound `C=C1CC[C@H]([C@@H](C)CO)[C@@H]2[C@H]1[C@H]1CC(=C)[C@@H](O)CC[C@@](C)(OC(=O)C(CC)OC(=O)CCC)[C@@H]2O1` (some centres not stated) [HIRSUTALIN C] has an Activity (RAW264.7 [2]) of 43.6%.
Compound `C=C1CC[C@H]([C@@H](C)CO)[C@@H]2[C@H]1[C@H]1CC(=C)[C@@H](O)CC[C@@](C)(OC(=O)C(CC)OC(C)=O)[C@@H]2O1` (some centres not stated) [HIRSUTALIN D] has an Activity (RAW264.7 [2]) of 3.3%.
With `CCCC(=O)O[C@]1(C)CC[C@H](O)[C@@](C)(O)C[C@H]2O[C@@H]1[C@H]1[C@@H]2C(C)=CC[C@@H]1C(C)C` [HIRSUTALIN E] the IC50 [1] was 14 µM, the IC50 (A549) was 34 µM and the IC50 (Ca9-22) was 34 µM. The IC50 (MDA-MB-231) was 41 µM, the IC50 (MCF7) was 35 µM and the IC50 (HepG2) was 4.7 µM.
With `C=C1CC[C@H]([C@@H](C)CO)[C@@H]2[C@H]1C(=O)C[C@@](C)(O)[C@H]1CC[C@@](C)(OC(=O)C(CC)OC(=O)CCC)[C@@H]2O1` (some centres not stated) [HIRSUTALIN F] the IC50 [1] was 29 µM, the IC50 (MCF7) was 32 µM and the IC50 (HepG2) was 29 µM.
Work on `C=C1CC[C@H]([C@@H](C)COC(C)=O)[C@@H]2[C@H]1[C@H]1C[C@](C)(O)[C@@H](O)CC[C@@](C)(OC(=O)CCC)[C@@H]2O1` [HIRSUTALIN H] yielded an Activity (RAW264.7 [2]) of 32.3%.
